Bounds are passed on as bounds.

The target of assay [1] is Human immunodeficiency virus type 1 reverse transcriptase (Human immunodeficiency virus 1, UniProt Q72547). Description: Inhibition of His6-tagged HIV-1 reverse transcriptase RNase H using 5'-GTTTTCTTTTCCCCCCTGAC-3'-Fluorescein-labeled RNA/5'-CAAAAGAAAAGGGGGGACUG-3'-Dabcyl-labeled DNA as susbtrate incubated for 1 hr by fluorescence based assay.
For assay [2], the target named is T1, Human immunodeficiency virus type 1 integrase (Human immunodeficiency virus 1, UniProt Q7ZJM1). Description: Inhibition of LEDGF/p75-dependent full length HIV-1 integrase expressed in Escherichia coli BL21(DE3) cells preincubated for 1 hr further incubated for 90 mins with biotin-labeled donor DNA and target DNA by HTRF assay. Background: TR-FRET usually uses a lanthanide donor and a delayed reading to cut background.
T1 sequence (Q7ZJM1 whole entry): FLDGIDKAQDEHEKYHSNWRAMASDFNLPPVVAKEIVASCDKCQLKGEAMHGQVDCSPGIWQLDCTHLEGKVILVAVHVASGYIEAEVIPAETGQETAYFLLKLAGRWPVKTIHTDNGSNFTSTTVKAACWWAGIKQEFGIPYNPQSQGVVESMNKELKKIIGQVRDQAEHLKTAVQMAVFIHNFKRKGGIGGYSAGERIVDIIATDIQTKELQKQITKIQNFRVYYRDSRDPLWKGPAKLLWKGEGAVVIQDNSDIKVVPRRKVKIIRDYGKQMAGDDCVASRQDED

The target in assay [3] is Human immunodeficiency virus type 1 integrase (Human immunodeficiency virus 1) (UniProt Q7ZJM1). Description: Inhibition of LEDGF/p75-dependent full length HIV-1 integrase expressed in Escherichia coli BL21(DE3) cells at 100 uM preincubated for 1 hr further incubated for 90 mins with biotin-labeled donor DNA and target DNA by HTRF assay relative to control. The essentials: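 Added 9 nM biotinylated donor DNA, 50 nM Cy5 acceptor DNA and 50 nM LEDGF/p75. Incubation 90 min at 37 °C, then 4 nM europium-streptavidin added. HTRF read (excitation 314 nm, emission 668/620 nm).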
Sequence of Human immunodeficiency virus type 1 integrase (Human immunodeficiency virus 1) (Q7ZJM1 as listed by the source): as the sequence (Q7ZJM1 whole entry) above

The nature of assay [4]: Inhibition of His-tagged HIV-1 integrase interaction with HIV-1 FLAG-tagged LEDGF/p75 expressed in Escherichia coli BL21(DE3) cells incubated for 30 mins followed by LEDGF addition measured after 4 hrs by HTRF assay. More on the design: species or system Human immunodeficiency virus 1.
In assay [5] the test system is Human immunodeficiency virus 1. Kind of assay: Inhibition of His-tagged HIV-1 integrase interaction with HIV-1 FLAG-tagged LEDGF/p75 expressed in Escherichia coli BL21(DE3) cells at 100 uM incubated for 30 mins followed by LEDGF addition measured after 4 hrs by HTRF assay relative to control.
For assay [6], the target named is T1, Human immunodeficiency virus type 1 integrase. Description: Inhibition of subunit exchanging activity of His and Flag-tagged HIV-1 integrase expressed in Escherichia coli BL21(DE3) cells after 2.5 hrs by HTRF assay.
For assay [7], the target named is Human immunodeficiency virus type 1 integrase (Human immunodeficiency virus 1) (UniProt Q7ZJM1).
Assay [8] concerns the target Human immunodeficiency virus type 1 reverse transcriptase (Human immunodeficiency virus 1) (UniProt Q72547). Description: Residual activity of His-tagged HIV-1 reverse transcriptase RNase H at 100 uM using 5'-GTTTTCTTTTCCCCCCTGAC-3'-Fluorescein-labeled RNA/5'-CAAAAGAAAAGGGGGGACUG-3'-Dabcyl-labeled DNA as susbtrate incubated for 1 hr by fluorescence based assay relative to control.

As usually defined, the IC50 is the concentration that gives 50% inhibition. High values mean weaker potency in that assay, low ones greater potency in that assay. As a reminder, the inhibition is the change of the read-out against control, counted positive when it falls. Lower therefore signals a weak effect. As to `Cc1ccc2oc(=O)c3cc(C4=Nc5ccc(C(=O)c6ccccc6)cc5N=CC4)c(=O)oc3c2c1`, the IC50 is 42.9 µM in assay [1] and more than 100 µM in assay [2]. In assay [3], this molecule displayed an inhibition of 78%.
The molecule `Cc1nnc(C(=O)NC(C)(C)c2nc(C(=O)NCc3ccc(F)cc3)c(O)c(=O)n2C)o1` had an IC50 in assay [4] of more than 100 µM. In assay [5], this molecule yielded an inhibition of 100%.
For `O=C(c1ccccc1)c1ccc2c(c1)N=CCC(c1c(O)c3c(=O)oc4ccccc4c3oc1=O)=N2`, the IC50 was 38.4 µM in assay [1], 20 µM in assay [2], more than 100 µM in assay [6] and more than 100 µM in assay [4]. Also, the inhibition in assay [5] was found to be 81%. The MI50 in assay [7] is more than 100 µM.
`CC(=O)c1c(O)c2c(=O)oc3ccccc3c2oc1=O`: the values for the IC50 in assay [1] and in assay [2] were 26.3 µM and 8.5 µM, respectively.
On to `O=c1cc(O)c2c(=O)oc3c4ccccc4ccc3c2o1`, for which the IC50 in assay [1] is 24.7 µM; in assay [2], 7.5 µM; in assay [6] it was 57 µM; in assay [4], more than 100 µM. Also, the inhibition in assay [5] is 53%. In assay [7], this molecule displayed an MI50 of more than 100 µM.
Turning to `Cc1ccc2oc(=O)c3c(O)cc(=O)oc3c2c1`, the IC50 is 16.5 µM in assay [1], 9.5 µM in assay [2], 69 µM in assay [6] and more than 100 µM in assay [4]. In assay [5], this molecule returned an inhibition of 55%. Moreover, the MI50 in assay [7] is more than 100 µM.
Take `CC(=O)c1c(O)c2c(=O)oc3c(C)cccc3c2oc1=O`: the IC50 in assay [1] amounted to 25.5 µM; in assay [2], 18.5 µM.
Turning to `CC(=O)CC(=O)c1c(O)c2c(=O)oc3ccc4ccccc4c3c2oc1=O`, the figures for the IC50 in assay [1] and in assay [2] were 13.8 µM and 47.5 µM, respectively.
For `CC(=O)CC(=O)c1c(O)c2c(=O)oc3ccccc3c2oc1=O`, in that order: 85.8 µM and 42 µM.
In assay [4], `CCCC(C(=O)O)c1c(C)nc2ccc(Cl)cc2c1-c1ccccc1` (centres undefined) showed an IC50 of 13 µM. In addition, in assay [7], the MI50 worked out at 10 µM.
Consider `Cc1cccc2c1oc(=O)c1c(O)cc(=O)oc12`, for which the IC50 worked out at 29.8 µM in assay [1] and 24 µM in assay [2].
On the same counts, the results for `O=c1cc(O)c2c(=O)oc3ccc4ccccc4c3c2o1` are 61.3 µM and 21.5 µM.
In general, residual activity refers to what remains of the control signal, in per cent. With `Cc1ccc2c(c1)oc(=O)c1c(O)cc(=O)oc12`, the IC50 is more than 100 µM in assay [1] and 41.5 µM in assay [2]. In assay [8], the residual activity was 89%.
On to `CC(=O)c1c(O)c2c(=O)oc3ccc(C)cc3c2oc1=O`, for which the 50% inhibitory concentration (IC50) in assay [1] is 6.75 µM; in assay [2], 6.45 µM; in assay [6], 56.5 µM; in assay [4] it was more than 100 µM. The molecule also showed an inhibition in assay [5] of 52%. The same molecule yielded an MI50 in assay [7] of more than 100 µM.
As to `CC(=O)c1c(O)c2c(=O)oc3cc(C)ccc3c2oc1=O`, the IC50 in assay [1] was more than 100 µM; in assay [2] it was 22.4 µM. In addition, the residual activity in assay [8] came to 63%.
As to `Cc1cc(-c2c(O)c3c(=O)oc4ccccc4c3oc2=O)nn1-c1ccccc1`, the IC50 was 51.8 µM in assay [1] and more than 100 µM in assay [2]. For the same molecule, in assay [3], the inhibition worked out at 61%.
On to `CC(=O)CC(=O)c1c(O)c2c(=O)oc3c4ccccc4ccc3c2oc1=O`, for which the IC50 in assay [1] is 51.2 µM; in assay [2], 11 µM; in assay [6], 85 µM; in assay [4], more than 100 µM. The inhibition in assay [5] came out at 73%. For the same molecule, the MI50 in assay [7] is more than 100 µM.
Regarding `Cc1cc(=O)c2c(=O)oc3c4ccccc4oc(=O)c3c2o1`, the IC50 in assay [1] was 16.8 µM; in assay [2], 14 µM; in assay [6], more than 100 µM; in assay [4], more than 100 µM. Besides, the inhibition in assay [5] came out at 56%. The same molecule showed an MI50 in assay [7] of more than 100 µM.

Values taken from ChEMBL document CHEMBL4359896, “Chromenone derivatives as a versatile scaffold with dual mode of inhibition of HIV-1 reverse transcriptase-associated Ribonuclease H function and integrase activity” (Eur J Med Chem, 2019).
